From ChEMBL document CHEMBL3792385, “Identification and Evaluation of Antiepileptic Activity of C21 Steroidal Glycosides from the Roots of Cynanchum wilfordii” (2016) come the findings set out here.

Format in all cases: functional
Assay [1] concerns Mus musculus. The assay is described as follows: Antiepileptic activity in KM mouse assessed as protection against maximal electroshock-induced seizures at 100 mg/kg, po administered 1 hr prior to electrical stimulation. Put shortly:
(§1)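 Male KM mice, 20 ± 2 g, dosed orally; vehicle-treated group as control. Read-out is protection rate against maximal electroshock-induced seizures. Graded doses of 25, 50, 75, 100 and 150 mg/kg were used. ED50 and 95% confidence interval were fitted to the Hill equation.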
On the technique in general: In the maximal electroshock model the usual endpoint is tonic extension of the hind limbs.

The test system of assay [2] is Mus musculus. Briefly: Antiepileptic activity in po dosed KM mouse assessed as protection against maximal electroshock-induced seizures administered 1 hr prior to electrical stimulation. The essentials:
as §1

The test system of assay [3] is Mus musculus. The assay is described as follows: Antiepileptic activity in KM mouse assessed as protection against maximal electroshock-induced seizures at 25 mg/kg, po administered 1 hr prior to electrical stimulation. The essentials: as §1
The test system of assay [4] is Mus musculus. The assay is described as follows: Antiepileptic activity in KM mouse assessed as protection against maximal electroshock-induced seizures at 50 mg/kg, po administered 1 hr prior to electrical stimulation. Put shortly:
as §1

Assay [5] concerns Mus musculus. Briefly: Antiepileptic activity in KM mouse assessed as protection against maximal electroshock-induced seizures at 75 mg/kg, po administered 1 hr prior to electrical stimulation. The essentials:
as §1

Assay [6] concerns Mus musculus. The assay is described as follows: Antiepileptic activity in KM mouse assessed as protection against maximal electroshock-induced seizures at 150 mg/kg, po administered 1 hr prior to electrical stimulation. Put shortly: as §1
Assay [7] has as its system Mus musculus. Briefly: Antiepileptic activity in po dosed KM mouse assessed as protection against maximal electroshock-induced seizures administered 30 mins prior to electrical stimulation. The essentials:
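Male KM mice (20 ± 2 g) were given compound orally, with a vehicle control group. Screening used 100 mg/kg, and dose–response series used 25, 50, 75, 100 and 150 mg/kg. The read-out was the percentage of mice protected from MES-induced seizures. ED50 and 95% confidence intervals were derived by Hill-equation fitting.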

One may read the inhibition in vivo as the share of the control response that was lost under treatment. As usually defined, the ED50 is the dose that gives a 50% effect, or the effect in half of the subjects. As to `CO[C@H]1C[C@H](O[C@@H]2[C@H](C)O[C@@H](O[C@H]3[C@@H](OC)C[C@H](O[C@H]4CC[C@@]5(C)C(=CC[C@]6(O)[C@@H]5C[C@@H](OC(=O)/C=C/c5ccccc5)[C@@]5(C)[C@]6(O)CC[C@@]5(O)C(C)=O)C4)O[C@@H]3C)C[C@@H]2OC)O[C@H](C)[C@H]1O`, the inhibition in vivo at 100 mg/kg in the assay on Mus musculus [1] came out at 60%. Further, the ED50 with Mus musculus [2] was 95.3 mg/kg.
As to `CO[C@H]1C[C@@H](O[C@H]2[C@H](C)O[C@H](O[C@H]3[C@@H](C)O[C@H](O[C@H]4[C@@H](OC)C[C@H](O[C@@H]5CC[C@]6(C)C(=CC[C@@]7(O)[C@H]6C[C@H](OC(C)=O)[C@]6(C)[C@@]7(O)CC[C@]6(O)C(C)=O)C5)O[C@@H]4C)C[C@H]3OC)C[C@H]2OC)O[C@H](C)[C@H]1O`, the ED50 with Mus musculus [2] is above 200 mg/kg.
In the case of `CO[C@H]1C[C@@H](O[C@H]2[C@H](C)O[C@H](O[C@H]3[C@@H](C)O[C@H](O[C@H]4[C@@H](OC)C[C@H](O[C@@H]5CC[C@]6(C)C(=CC[C@@]7(O)[C@H]6C[C@H](OC(=O)/C=C(\C)C(C)C)[C@]6(C)[C@@]7(O)CC[C@]6(O)C(C)=O)C5)O[C@@H]4C)C[C@H]3OC)C[C@H]2OC)O[C@H](C)[C@H]1O`, in the assay on Mus musculus [1], the inhibition in vivo at 100 mg/kg turned out to be 40%. Also, the ED50 with Mus musculus [2] came to 124 mg/kg.
As for `CC[C@@H](C)C(=O)O[C@@H](C)[C@]1(O)CC[C@@]2(O)[C@]1(C)[C@H](OC(=O)/C=C/c1ccccc1)C[C@@H]1[C@@]3(C)CC[C@H](O[C@@H]4C[C@@H](OC)[C@@H](O[C@H]5C[C@H](OC)[C@H](O[C@H]6C[C@H](OC)[C@H](O[C@H]7C[C@@H](OC)[C@@H](O)[C@H](C)O7)[C@@H](C)O6)[C@H](C)O5)[C@H](C)O4)CC3=CC[C@]12O`, the inhibition in vivo at 100 mg/kg with Mus musculus [1] was determined as 90%. The inhibition in vivo at 25 mg/kg in the assay on Mus musculus [3] is 20%. In the assay on Mus musculus [4], the inhibition in vivo at 50 mg/kg is 50%. Further, in the assay with Mus musculus [5], the inhibition in vivo at 75 mg/kg worked out at 70%. Besides, in the assay with Mus musculus [6], the inhibition in vivo at 150 mg/kg worked out at 100%. For the same compound, the ED50 in the assay on Mus musculus [2] worked out at 48.5 mg/kg.
As for `CO[C@H]1C[C@H](O[C@H]2[C@H](C)O[C@H](O[C@H]3CC[C@@]4(C)C(=CC[C@]5(O)[C@@H]4C[C@@H](OC(=O)/C=C/c4ccccc4)[C@@]4(C)[C@]5(O)CC[C@@]4(O)[C@H](C)OC(=O)c4cccnc4)C3)C[C@H]2OC)O[C@@H](C)[C@H]1O[C@H]1C[C@H](OC)[C@H](O[C@H]2C[C@@H](OC)[C@@H](O)[C@H](C)O2)[C@@H](C)O1`, the inhibition in vivo at 100 mg/kg in the assay with Mus musculus [1] was determined as 55.5%. Moreover, the ED50 in the assay with Mus musculus [2] stood at 88.1 mg/kg.
As to `CO[C@H]1C[C@@H](O[C@H]2[C@H](C)O[C@H](O[C@H]3[C@@H](C)O[C@H](O[C@H]4[C@@H](OC)C[C@H](O[C@@H]5CC[C@]6(C)C(=CC[C@@]7(O)[C@H]6C[C@H](O)[C@]6(C)[C@@]7(O)CC[C@]6(O)C(C)=O)C5)O[C@@H]4C)C[C@H]3OC)C[C@H]2OC)O[C@H](C)[C@H]1O`, the ED50 with Mus musculus [2] is above 200 mg/kg.
On the same count and under the same terms, as for `CO[C@H]1C[C@H](O[C@H]2[C@@H](OC)C[C@H](O[C@H]3CC[C@@]4(C)C(=CC[C@]5(O)[C@@H]4C[C@@H](OC(=O)/C=C(\C)C(C)C)[C@@]4(C)[C@]5(O)CC[C@@]4(O)C(C)=O)C3)O[C@@H]2C)O[C@@H](C)[C@H]1O[C@H]1C[C@H](OC)[C@H](O[C@H]2O[C@@H](CO)[C@H](O)[C@@H](O)[C@@H]2O)[C@@H](C)O1`, the figure is above 200 mg/kg.
Same read-out and setting: as for `CO[C@H]1C[C@@H](O[C@H]2[C@H](C)O[C@H](O[C@H]3[C@@H](C)O[C@H](O[C@H]4[C@@H](OC)C[C@H](O[C@@H]5CC[C@]6(C)C(=CCC(=O)[C@H]6C[C@H](OC(=O)/C=C/c6ccccc6)[C@]6(C)C(=O)CC[C@]6(O)[C@@H](C)OC(C)=O)C5)O[C@@H]4C)C[C@H]3OC)C[C@H]2OC)O[C@H](C)[C@H]1O`, the figure is above 200 mg/kg; as for `CO[C@H]1C[C@H](O[C@H]2CC[C@@]3(C)C(=CC[C@]4(O)[C@@H]3C[C@@H](OC(=O)/C=C(\C)C(C)C)[C@@]3(C)[C@]4(O)CC[C@@]3(O)C(C)=O)C2)O[C@H](C)[C@H]1O[C@@H]1C[C@@H](OC)[C@@H](O[C@H]2C[C@H](OC)[C@H](O[C@@H]3C[C@H](OC)[C@H](O[C@H]4O[C@@H](CO)[C@H](O)[C@@H](O)[C@@H]4O)[C@@H](C)O3)[C@@H](C)O2)[C@@H](C)O1`, above 200 mg/kg.
On to `CO[C@H]1C[C@@H](O[C@H]2[C@H](C)O[C@H](O[C@H]3[C@@H](C)O[C@H](O[C@H]4[C@@H](OC)C[C@H](O[C@@H]5CC[C@]6(C)C(=CC[C@@]7(O)[C@H]6C[C@H](OC(=O)/C=C/c6ccccc6)[C@]6(C)[C@@]7(O)CC[C@]6(O)C(C)=O)C5)O[C@@H]4C)C[C@H]3OC)C[C@H]2OC)O[C@H](C)[C@H]1O`, for which the inhibition in vivo at 100 mg/kg with Mus musculus [1] came to 70%. Also, the ED50 in the assay with Mus musculus [2] amounted to 72.3 mg/kg.
Consider `CCOC(=O)Nc1ccc(NCc2ccc(F)cc2)cc1N` [EZOGABINE], for which the ED50 with Mus musculus [7] was 15 mg/kg.
